In ChEMBL document CHEMBL1144492, “Novel T-type calcium channel blockers: dioxoquinazoline carboxamide derivatives” (Bioorg Med Chem, 2007):
Active and inactive are the calls of the source. No cut-off for these calls is given here.

Assays:
[1] = target: T1, Voltage-dependent T-type calcium channel subunit alpha-1G (Homo sapiens, UniProt O43497); experiment: Inhibition of T-type calcium channel Cav3.1 with alpha-1G subunit expressed in HEK293 cells at 100 uM by FDSS6000 assay; format: cell-based
T1 sequence (O43497 whole entry): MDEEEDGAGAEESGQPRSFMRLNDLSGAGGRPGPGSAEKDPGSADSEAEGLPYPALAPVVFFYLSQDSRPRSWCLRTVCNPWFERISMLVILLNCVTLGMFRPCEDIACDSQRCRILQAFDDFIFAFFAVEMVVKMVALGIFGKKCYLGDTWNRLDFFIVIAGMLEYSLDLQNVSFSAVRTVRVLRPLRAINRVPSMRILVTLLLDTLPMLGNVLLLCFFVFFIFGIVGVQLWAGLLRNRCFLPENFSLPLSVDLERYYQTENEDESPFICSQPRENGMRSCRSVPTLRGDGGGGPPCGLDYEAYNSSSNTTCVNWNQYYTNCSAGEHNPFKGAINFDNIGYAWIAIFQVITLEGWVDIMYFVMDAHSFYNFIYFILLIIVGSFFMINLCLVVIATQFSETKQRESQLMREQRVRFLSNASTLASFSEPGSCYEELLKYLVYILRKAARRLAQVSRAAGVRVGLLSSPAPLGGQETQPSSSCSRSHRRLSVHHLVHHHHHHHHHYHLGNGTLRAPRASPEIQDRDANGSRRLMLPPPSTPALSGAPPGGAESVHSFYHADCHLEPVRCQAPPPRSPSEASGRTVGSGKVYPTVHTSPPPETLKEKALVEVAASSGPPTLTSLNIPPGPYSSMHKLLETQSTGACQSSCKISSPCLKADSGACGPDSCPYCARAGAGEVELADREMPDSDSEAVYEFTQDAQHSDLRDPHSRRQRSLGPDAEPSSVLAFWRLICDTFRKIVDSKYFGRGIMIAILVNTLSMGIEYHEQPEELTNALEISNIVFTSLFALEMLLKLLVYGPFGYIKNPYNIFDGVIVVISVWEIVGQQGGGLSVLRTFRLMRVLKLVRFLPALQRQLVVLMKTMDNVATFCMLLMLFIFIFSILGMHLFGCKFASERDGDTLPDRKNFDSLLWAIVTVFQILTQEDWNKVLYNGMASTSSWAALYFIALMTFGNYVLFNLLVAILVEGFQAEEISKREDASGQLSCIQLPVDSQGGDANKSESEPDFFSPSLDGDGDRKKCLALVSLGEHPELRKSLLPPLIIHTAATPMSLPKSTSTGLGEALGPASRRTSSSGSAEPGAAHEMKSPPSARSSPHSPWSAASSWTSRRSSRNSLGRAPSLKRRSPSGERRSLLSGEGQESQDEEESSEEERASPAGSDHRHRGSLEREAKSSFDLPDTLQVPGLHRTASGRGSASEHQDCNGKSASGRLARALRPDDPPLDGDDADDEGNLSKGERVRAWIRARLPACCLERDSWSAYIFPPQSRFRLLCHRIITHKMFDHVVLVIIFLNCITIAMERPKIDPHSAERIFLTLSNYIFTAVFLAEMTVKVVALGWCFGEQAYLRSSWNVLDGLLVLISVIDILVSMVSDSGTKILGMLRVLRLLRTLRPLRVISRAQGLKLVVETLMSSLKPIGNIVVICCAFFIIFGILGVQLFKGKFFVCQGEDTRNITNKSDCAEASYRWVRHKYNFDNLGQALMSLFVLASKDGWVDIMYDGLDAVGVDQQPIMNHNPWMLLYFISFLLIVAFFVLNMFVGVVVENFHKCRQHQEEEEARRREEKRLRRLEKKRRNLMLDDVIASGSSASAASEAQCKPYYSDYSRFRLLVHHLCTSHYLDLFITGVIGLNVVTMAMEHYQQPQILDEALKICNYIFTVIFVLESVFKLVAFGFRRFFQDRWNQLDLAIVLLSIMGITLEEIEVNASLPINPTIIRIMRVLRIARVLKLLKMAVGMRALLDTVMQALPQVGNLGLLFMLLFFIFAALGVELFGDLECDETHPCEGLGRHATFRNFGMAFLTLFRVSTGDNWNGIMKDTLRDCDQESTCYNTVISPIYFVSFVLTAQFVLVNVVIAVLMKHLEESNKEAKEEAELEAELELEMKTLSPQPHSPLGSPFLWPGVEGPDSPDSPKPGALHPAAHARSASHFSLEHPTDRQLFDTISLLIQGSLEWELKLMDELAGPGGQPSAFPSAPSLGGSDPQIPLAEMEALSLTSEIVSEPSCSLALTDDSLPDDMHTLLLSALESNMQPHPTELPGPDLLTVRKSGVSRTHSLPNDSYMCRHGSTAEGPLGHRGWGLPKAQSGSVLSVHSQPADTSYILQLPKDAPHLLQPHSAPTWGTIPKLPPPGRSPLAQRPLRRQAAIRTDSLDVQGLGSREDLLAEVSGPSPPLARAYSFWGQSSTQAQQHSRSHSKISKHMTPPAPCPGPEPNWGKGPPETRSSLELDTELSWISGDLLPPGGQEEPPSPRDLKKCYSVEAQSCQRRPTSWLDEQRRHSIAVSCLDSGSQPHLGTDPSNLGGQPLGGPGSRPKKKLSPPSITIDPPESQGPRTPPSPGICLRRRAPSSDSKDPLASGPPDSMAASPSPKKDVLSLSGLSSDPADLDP
Method in brief: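 HEK293 cells stably expressing α1G plus Kir2.1, grown in DMEM/10% FBS with geneticin and puromycin, plated at 4 × 10^4 cells/well and used next day. Loaded 60 min at room temperature with 5 µM fluo3/AM in Hepes-buffered saline, pH 7.4. Channels opened by depolarization with 70 mM KCl in buffer containing 10 mM CaCl2. Rise in intracellular Ca2+ read by fluorescence on FDSS6000.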

[2] = target: T1, Voltage-dependent T-type calcium channel subunit alpha-1G; experiment: Inhibition of T-type calcium channel Cav3.1 with alpha-1G subunit by patch clamp assay
[3] = 10 uM, in the assay text read “at 10 uM” for “at 100 uM”

Row | inhibition ([1]; 100 uM) | also measured | SMILES
1 | 3.8% |  | O=C(NCCN1CCOCC1)c1ccc2c(=O)n(-c3cccc(F)c3)c(=O)[nH]c2c1
2 | 28.9% |  | COc1cccc(Cn2c(=O)[nH]c3cc(C(=O)NCCCN4CCOCC4)ccc3c2=O)c1
3 | 36.9% |  | COc1cccc(Cn2c(=O)[nH]c3cc(C(=O)NCCCN4CCCCC4C)ccc3c2=O)c1 (centres undefined)
4 | 1.5% |  | COc1ccc(-n2c(=O)[nH]c3cc(C(=O)NCCCN4CCCCC4C)ccc3c2=O)cc1 (centres undefined)
5 |  | Activity ([1]; 100 uM): inactive | Cn1c(=O)[nH]c2cc(C(=O)NCCN3CCCC3)ccc2c1=O
6 |  | IC50 [2]: 7.98 µM | CCC1CCCCN1CCNC(=O)c1ccc2c(=O)n(Cc3ccc(F)cc3)c(=O)[nH]c2c1 (centres undefined)
7 | 12.5% |  | O=C(NCCN1CCCCC1)c1ccc2c(=O)n(-c3ccc(F)cc3)c(=O)[nH]c2c1
8 |  | Activity ([1]; 100 uM): inactive | COc1ccc(Cn2c(=O)[nH]c3cc(C(=O)NCCN4CCOCC4)ccc3c2=O)cc1
9 |  | Activity ([1]; 100 uM): inactive | O=C(NCCN1CCOCC1)c1ccc2c(=O)n(-c3ccc(F)cc3)c(=O)[nH]c2c1
10 |  | IC50 [2]: 3.38 µM | CCC1CCCCN1CCNC(=O)c1ccc2c(=O)n(Cc3ccc(Cl)cc3)c(=O)[nH]c2c1 (centres undefined)
11 | 12.7% |  | COc1ccccc1Cn1c(=O)[nH]c2cc(C(=O)NCCCN3CCCCC3C)ccc2c1=O (centres undefined)
12 | 9.2% |  | CCCn1c(=O)[nH]c2cc(C(=O)NCCCN3CCOCC3)ccc2c1=O
13 | 57.7% | IC50 [2]: 7.96 µM | O=C(NCCN1CCCC1)c1ccc2c(=O)n(C3CCCCC3)c(=O)[nH]c2c1
14 | 36% |  | COc1ccc(Cn2c(=O)[nH]c3cc(C(=O)NCCCN4CCOCC4)ccc3c2=O)cc1
15 | 3.4% |  | O=C(NCCN1CCCCC1)c1ccc2c(=O)n(-c3cccc(F)c3)c(=O)[nH]c2c1
16 |  | Activity ([1]; 100 uM): inactive | CCCn1c(=O)[nH]c2cc(C(=O)NCCCN3CCN(C)CC3)ccc2c1=O
17 |  | IC50 [2]: 5.97 µM | CCC1CCCCN1CCNC(=O)c1ccc2c(=O)n(Cc3ccc(OC)cc3)c(=O)[nH]c2c1 (centres undefined)
18 |  | IC50 [2]: 1.95 µM | O=C(NCCCN1CCCCC1)c1ccc2c(=O)n(Cc3ccc(Cl)cc3)c(=O)[nH]c2c1
19 | 4.3% |  | O=C(NCCN1CCCC1)c1ccc2c(=O)n(-c3cccc(F)c3)c(=O)[nH]c2c1
20 |  | Activity ([1]; 100 uM): inactive | COc1ccc(-n2c(=O)[nH]c3cc(C(=O)NCCCN4CCCC4)ccc3c2=O)cc1
21 | 13.2% |  | COc1cccc(Cn2c(=O)[nH]c3cc(C(=O)NCCCN4CCCC4)ccc3c2=O)c1
22 | 17.6% |  | Cn1c(=O)[nH]c2cc(C(=O)NCCN3CCCCC3)ccc2c1=O
23 |  | Activity ([1]; 100 uM): inactive | CCCn1c(=O)[nH]c2cc(C(=O)NCCN3CCOCC3)ccc2c1=O
24 | 8.5% |  | CC1CCCCN1CCCNC(=O)c1ccc2c(=O)n(C)c(=O)[nH]c2c1 (centres undefined)
25 | 47.2% |  | O=C(NCCN1CCCC1)c1ccc2c(=O)n(Cc3ccc(F)cc3)c(=O)[nH]c2c1

Row | inhibition ([1]; 100 uM) | also measured | SMILES
26 | 65% | IC50 [2]: 9.23 µM | O=C(NCCN1CCCCC1)c1ccc2c(=O)n(Cc3ccc(F)cc3)c(=O)[nH]c2c1
27 | 25.5% |  | CN1CCN(CCCNC(=O)c2ccc3c(=O)n(Cc4ccc(F)cc4)c(=O)[nH]c3c2)CC1
28 | 48.3% |  | CC1CCCCN1CCCNC(=O)c1ccc2c(=O)n(C3CCCCC3)c(=O)[nH]c2c1 (centres undefined)
29 | 9.8% |  | O=C(NCCCN1CCCC1)c1ccc2c(=O)n(Cc3cccc(F)c3)c(=O)[nH]c2c1
30 | 15.1% |  | O=C(NCCCN1CCOCC1)c1ccc2c(=O)n(-c3cccc(F)c3)c(=O)[nH]c2c1
31 | 20.1% |  | COc1cccc(Cn2c(=O)[nH]c3cc(C(=O)NCCCN4CCN(C)CC4)ccc3c2=O)c1
32 | 9.2% |  | O=C(NCCCN1CCOCC1)c1ccc2c(=O)n(-c3ccc(F)cc3)c(=O)[nH]c2c1
33 | 27.8% |  | COc1cccc(Cn2c(=O)[nH]c3cc(C(=O)NCCN4CCCC4)ccc3c2=O)c1
34 | 39.4% |  | COc1ccc(Cn2c(=O)[nH]c3cc(C(=O)NCCN4CCCC4)ccc3c2=O)cc1
35 | 68.3% | IC50 [2]: 3.31 µM | CCC1CCCCN1CCCNC(=O)c1ccc2c(=O)n(Cc3ccc(F)cc3)c(=O)[nH]c2c1 (centres undefined)
36 | 47.8% |  | CC1CCCCN1CCCNC(=O)c1ccc2c(=O)n(Cc3cccc(F)c3)c(=O)[nH]c2c1 (centres undefined)
37 | 34.2% |  | O=C(NCCCN1CCCC1)c1ccc2c(=O)n(Cc3ccc(F)cc3)c(=O)[nH]c2c1
38 |  | IC50 [2]: 1.52 µM | CCC1CCCCN1CCCNC(=O)c1ccc2c(=O)n(Cc3ccc(Cl)cc3)c(=O)[nH]c2c1 (centres undefined)
39 | 3.4% |  | CN1CCN(CCCNC(=O)c2ccc3c(=O)n(C)c(=O)[nH]c3c2)CC1
40 | 52.2% |  | O=C(NCCN1CCCCC1)c1ccc2c(=O)n(C3CCCCC3)c(=O)[nH]c2c1
41 | 6.5% |  | O=C(NCCN1CCCC1)c1ccc2c(=O)n(-c3ccccc3F)c(=O)[nH]c2c1
42 | 1.5% |  | COc1ccccc1-n1c(=O)[nH]c2cc(C(=O)NCCCN3CCCC3)ccc2c1=O
43 | 12.3% |  | COc1cccc(-n2c(=O)[nH]c3cc(C(=O)NCCCN4CCCCC4C)ccc3c2=O)c1 (centres undefined)
44 |  | inhibition [1, 3]: 6.2% | O=C(NCCCN1CCCC1)c1ccc2c(=O)n(Cc3ccccc3Cl)c(=O)[nH]c2c1
45 | 18% |  | CCCn1c(=O)[nH]c2cc(C(=O)NCCN3CCCCC3)ccc2c1=O
46 | 56.6% | IC50 [2]: 4.63 µM | CC1CCCCN1CCCNC(=O)c1ccc2c(=O)n(Cc3ccc(F)cc3)c(=O)[nH]c2c1 (centres undefined)
47 |  | IC50 [2]: 3.72 µM | CC1CCCCN1CCCNC(=O)c1ccc2c(=O)n(Cc3ccc(Cl)cc3)c(=O)[nH]c2c1 (centres undefined)
48 | 26.8% |  | COc1ccc(Cn2c(=O)[nH]c3cc(C(=O)NCCCN4CCCC4)ccc3c2=O)cc1
49 | 8.3% |  | CN1CCN(CCCNC(=O)c2ccc3c(=O)n(Cc4cccc(F)c4)c(=O)[nH]c3c2)CC1
50 | 36.3% |  | O=C(NCCCN1CCOCC1)c1ccc2c(=O)n(C3CCCCC3)c(=O)[nH]c2c1

Row | inhibition ([1]; 100 uM) | also measured | SMILES
51 | 2.8% |  | O=C(NCCCN1CCOCC1)c1ccc2c(=O)n(-c3ccccc3F)c(=O)[nH]c2c1
52 | 64.6% | IC50 [2]: 16.9 µM | O=C(NCCN1CCCCC1)c1ccc2c(=O)n(Cc3cccc(F)c3)c(=O)[nH]c2c1
53 |  | IC50 [2]: 2.08 µM | O=C(NCCN1CCCCC1)c1ccc2c(=O)n(Cc3ccc(Cl)cc3)c(=O)[nH]c2c1
54 | 24.9% |  | O=C(NCCN1CCCC1)c1ccc2c(=O)n(Cc3ccccc3F)c(=O)[nH]c2c1
55 |  | inhibition [1, 3]: 9.7% | O=C(NCCCN1CCOCC1)c1ccc2c(=O)n(Cc3ccc(Cl)cc3)c(=O)[nH]c2c1
56 |  | Activity ([1]; 100 uM): inactive | O=C(NCCCN1CCOCC1)c1ccc2c(=O)n(Cc3ccc(F)cc3)c(=O)[nH]c2c1
57 |  | Activity ([1]; 100 uM): inactive | COc1ccc(-n2c(=O)[nH]c3cc(C(=O)NCCCN4CCN(C)CC4)ccc3c2=O)cc1
58 |  | Activity ([1]; 100 uM): inactive | COc1cccc(-n2c(=O)[nH]c3cc(C(=O)NCCN4CCCCC4)ccc3c2=O)c1
59 |  | Activity ([1]; 100 uM): inactive | CC1CCCCN1CCCNC(=O)c1ccc2c(=O)n(-c3cccc(F)c3)c(=O)[nH]c2c1 (centres undefined)
60 | 42.3% |  | COc1ccc(Cn2c(=O)[nH]c3cc(C(=O)NCCCN4CCCCC4C)ccc3c2=O)cc1 (centres undefined)
61 |  | IC50 [2]: 0.1 µM | CCC1CCCCN1CCCNC(=O)c1ccc2c(=O)n(Cc3ccc(Cl)cc3)c(=S)[nH]c2c1 (centres undefined)
62 |  | Activity ([1]; 100 uM): inactive | O=C(NCCCN1CCCC1)c1ccc2c(=O)n(-c3cccc(F)c3)c(=O)[nH]c2c1
63 |  | IC50 [2]: 2.46 µM | O=C(NCCN1CCCC1)c1ccc2c(=O)n(Cc3ccc(Cl)cc3)c(=O)[nH]c2c1
64 | 6.7% |  | CCCn1c(=O)[nH]c2cc(C(=O)NCCN3CCCC3)ccc2c1=O
65 |  | Activity ([1]; 100 uM): inactive | COc1cccc(-n2c(=O)[nH]c3cc(C(=O)NCCCN4CCCC4)ccc3c2=O)c1
66 | 12.5% |  | CCCn1c(=O)[nH]c2cc(C(=O)NCCCN3CCCCC3C)ccc2c1=O (centres undefined)
67 |  | IC50 [2]: 2.79 µM | CCC1CCCCN1CCCNC(=O)c1ccc2c(=O)n(Cc3ccccc3Cl)c(=O)[nH]c2c1 (centres undefined)
68 | 7.2% |  | O=C(NCCN1CCCCC1)c1ccc2c(=O)n(-c3ccccc3F)c(=O)[nH]c2c1
69 | 2.4% |  | CN1CCN(CCCNC(=O)c2ccc3c(=O)n(-c4ccccc4F)c(=O)[nH]c3c2)CC1
70 | 10.5% |  | COc1ccc(-n2c(=O)[nH]c3cc(C(=O)NCCN4CCCC4)ccc3c2=O)cc1
71 | 62.9% |  | COc1cccc(Cn2c(=O)[nH]c3cc(C(=O)NCCN4CCCCC4)ccc3c2=O)c1
72 | 7.3% |  | CN1CCN(CCCNC(=O)c2ccc3c(=O)n(Cc4ccccc4F)c(=O)[nH]c3c2)CC1
73 | 13.9% |  | CC1CCCCN1CCCNC(=O)c1ccc2c(=O)n(Cc3ccccc3F)c(=O)[nH]c2c1 (centres undefined)
74 | 13.1% |  | COc1cccc(-n2c(=O)[nH]c3cc(C(=O)NCCN4CCCC4)ccc3c2=O)c1
